Results as given in ChEMBL document CHEMBL4477241, “Structure-Activity Relationship Studies for Enhancer of Zeste Homologue 2 (EZH2) and Enhancer of Zeste Homologue 1 (EZH1) Inhibitors” (J Med Chem, 2016).

How the values were obtained:
[1] = target: Histone-lysine N-methyltransferase EZH2 (Homo sapiens, UniProt O75530+Q15022+Q15910); assay: Inhibition of EZH2 histone methyltransferase activity of EZH2/EED/SUZ12 protein complex (unknown origin) using histone H3 peptide as substrate (21 to 44 residues) in presence of [3H]-S-adenosylmethionine after 2 hrs by scintillation proximity assay
Procedure, shortened: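 20 nM EZH2 trimeric complex with 2 μM 3H-SAM and 1 μM biotinylated H3(21–44) in 20 mM Tris-HCl pH 8, 5 mM DTT, 0.01% Triton X-100. Incubated 1 h at 23 °C, quenched with guanidine hydrochloride, then 2 h streptavidin flash-plate capture. Activity scaled between no-compound and no-enzyme counts.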

[2] = target: T1, Histone-lysine N-methyltransferase EZH1 (Homo sapiens, UniProt Q92800); assay: Inhibition of EZH1 histone methyltransferase activity of EZH1/EED/SUZ12/RBBP4/AEBP2 protein complex (unknown origin) using histone H3 peptide as substrate (21 to 44 residues) in presence of [3H]-S-adenosylmethionine after 2 hrs by scintillation proximity assay
T1 sequence (Q92800 whole entry): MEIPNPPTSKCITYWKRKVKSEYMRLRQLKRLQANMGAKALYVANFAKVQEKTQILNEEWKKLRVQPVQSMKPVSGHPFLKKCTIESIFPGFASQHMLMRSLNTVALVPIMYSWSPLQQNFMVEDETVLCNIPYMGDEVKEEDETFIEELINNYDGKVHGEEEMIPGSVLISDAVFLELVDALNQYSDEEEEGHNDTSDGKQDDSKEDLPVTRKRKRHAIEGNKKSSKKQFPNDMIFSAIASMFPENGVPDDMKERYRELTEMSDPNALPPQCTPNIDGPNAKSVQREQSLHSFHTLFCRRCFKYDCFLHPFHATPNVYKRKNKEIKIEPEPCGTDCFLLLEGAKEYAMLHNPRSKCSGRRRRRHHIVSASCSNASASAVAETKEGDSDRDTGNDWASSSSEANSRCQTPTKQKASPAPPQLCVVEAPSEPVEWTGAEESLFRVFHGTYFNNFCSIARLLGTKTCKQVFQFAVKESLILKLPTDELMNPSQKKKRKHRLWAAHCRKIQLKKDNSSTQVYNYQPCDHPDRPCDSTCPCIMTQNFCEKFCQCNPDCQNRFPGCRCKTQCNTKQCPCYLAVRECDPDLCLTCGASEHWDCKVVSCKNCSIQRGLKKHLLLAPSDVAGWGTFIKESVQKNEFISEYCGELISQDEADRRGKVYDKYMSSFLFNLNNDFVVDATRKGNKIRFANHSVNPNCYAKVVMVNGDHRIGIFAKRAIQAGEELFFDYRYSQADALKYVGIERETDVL
Procedure, shortened: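 10 nM EZH1 pentameric complex with 4 μM 3H-SAM and 1 μM biotinylated H3(21–44) in 20 mM Tris-HCl pH 8, 5 mM DTT, 0.01% Triton X-100. Reaction run 1 h at 23 °C, stopped with guanidine hydrochloride, then captured 2 h on a streptavidin flash plate. Counts normalized to no-compound (100%) and no-enzyme (0%) controls.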

Sequence of Histone-lysine N-methyltransferase EZH2 (Q15910 whole entry, the tested form may be a part, one chain of several): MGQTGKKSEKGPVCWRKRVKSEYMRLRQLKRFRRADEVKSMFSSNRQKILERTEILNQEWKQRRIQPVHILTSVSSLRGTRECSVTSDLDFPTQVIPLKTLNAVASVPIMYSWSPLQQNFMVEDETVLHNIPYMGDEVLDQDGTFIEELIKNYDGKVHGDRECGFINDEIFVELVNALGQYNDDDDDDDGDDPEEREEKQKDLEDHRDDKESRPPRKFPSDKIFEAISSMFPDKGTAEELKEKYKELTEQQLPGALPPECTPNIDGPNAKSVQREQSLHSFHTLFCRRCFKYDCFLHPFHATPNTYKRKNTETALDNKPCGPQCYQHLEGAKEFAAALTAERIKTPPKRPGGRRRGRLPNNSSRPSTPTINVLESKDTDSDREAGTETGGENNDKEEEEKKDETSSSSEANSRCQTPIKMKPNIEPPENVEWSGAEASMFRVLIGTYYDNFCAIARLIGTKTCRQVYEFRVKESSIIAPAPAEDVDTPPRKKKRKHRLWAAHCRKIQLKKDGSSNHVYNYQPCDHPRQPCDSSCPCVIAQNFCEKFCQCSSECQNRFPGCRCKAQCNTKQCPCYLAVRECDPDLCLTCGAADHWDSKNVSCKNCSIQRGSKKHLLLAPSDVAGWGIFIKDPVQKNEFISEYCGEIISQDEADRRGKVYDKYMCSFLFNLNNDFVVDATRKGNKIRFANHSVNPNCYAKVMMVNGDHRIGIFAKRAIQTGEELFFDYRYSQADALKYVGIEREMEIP

SMILES | IC50 [1] [µM] | IC50 [2] [µM]
CCCc1cc(C)[nH]c(=O)c1CNC(=O)c1cc(-c2ccc(N3CCN(C(C)C)CC3)nc2)cc2c1cnn2CC1CCCCC1 | 0.697 | > 2.5
CCCc1cc(C)[nH]c(=O)c1CNC(=O)c1cc(N2CCNCC2)cc2c1cnn2C(C)C | 0.017 | 0.88
CCCc1cc(C)[nH]c(=O)c1CNC(=O)c1cc(N2CCCNCC2)cc2c1cnn2C(C)C | 0.042 | > 2.5
CCCc1cc(C)[nH]c(=O)c1CNC(=O)c1cc(-c2ccc(N3CCN(C(C)C)CC3)nc2)cc2c1cnn2CC1CCCC1 | 0.149 | > 2.5
CCCc1cc(C)[nH]c(=O)c1CNC(=O)c1cc(-c2ccccn2)cc2c1cnn2C(C)C | 0.024 | 0.681
CCCc1cc(C)[nH]c(=O)c1CNC(=O)c1cccn2c(-c3ccc(N4CCN(C(C)C)CC4)nc3)cnc12 | > 5 | > 5
CCCc1cc(C)[nH]c(=O)c1CNC(=O)c1cc(-c2ccc(F)cn2)cc2c1cnn2C(C)C | 0.022 | 0.773
CCCc1cc(C)[nH]c(=O)c1CNC(=O)c1cc(Br)cc2c1cnn2C(C)C | 0.035 | > 5
CCCc1cc(C)[nH]c(=O)c1CNC(=O)c1nn(C(C)C)c2cc(-c3ccc(N4CCN(C(C)C)CC4)nc3)ccc12 | > 5 | > 5
CCCc1cc(C)[nH]c(=O)c1CNC(=O)c1cc(-c2ccc(N3CCN(C(C)C)CC3)nc2)cc2c1cnn2Cc1ccccc1 | 0.28 | > 5
CCCc1cc(C)[nH]c(=O)c1CNC(=O)c1cc(C2CCNCC2)cc2c1cnn2C(C)C | 0.011 | 0.613
CCCc1cc(C)[nH]c(=O)c1CNC(=O)c1cc(-c2ccc(N3CCN(C(C)C)CC3)nc2)cc2c1cnn2CCCCCCO | 0.025 | 0.394
CCCc1cc(C)[nH]c(=O)c1CNC(=O)c1nn(C(C)C)c2ccc(-c3ccc(N4CCN(C(C)C)CC4)nc3)cc12 | > 5 | > 5
CCCc1cc(C)[nH]c(=O)c1CNC(=O)c1cn2ccc(-c3ccc(N4CCN(C(C)C)CC4)nc3)cc2n1 | > 10 | > 10
CCCc1cc(C)[nH]c(=O)c1CNC(=O)c1cc(-c2ccc(N3CCN(C(C)C)CC3)nc2)cc2c1cnn2C1CCCCC1 | < 0.01 | 
CCCc1cc(C)[nH]c(=O)c1CNC(=O)c1cc(-c2ccc(C(F)(F)F)cn2)cc2c1cnn2C(C)C | 0.064 | > 5
CCCc1cc(C)[nH]c(=O)c1CNC(=O)c1cnn2c(-c3ccc(N4CCN(C(C)C)CC4)nc3)cccc12 | > 5 | > 5
CCCc1cc(C)[nH]c(=O)c1CNC(=O)c1cc(NC2CCNCC2)cc2c1cnn2C(C)C | 0.026 | > 1.25
CCCc1cc(C)[nH]c(=O)c1CNC(=O)c1cc(-c2ccc(N3CCN(C(C)C)CC3)nc2)cc2c1cnn2C1CCCC1 | < 0.01 | 0.108
CC(C)N1CCN(c2ccc(-c3cc(C(=O)NC4CC(C)(C)NC(C)(C)C4)c4cnn(C(C)C)c4c3)cn2)CC1 | > 10 | > 10
CCCc1cc(C)[nH]c(=O)c1CNC(=O)c1cc(-c2ccc(N3CCN(C(C)C)CC3)nc2)cc2c1cnn2C1CCCCCC1 | 0.117 | > 2.5
CCCc1cc(C)[nH]c(=O)c1CNC(=O)c1cc(-c2ccc(C(F)(F)F)cc2)cc2c1cnn2C(C)C | 0.066 | > 1.25
CCCc1cc(C)[nH]c(=O)c1CNC(=O)c1cc(-c2ccccc2)cc2c1cnn2C(C)C | 0.041 | > 1.25
CCCc1cc(C)[nH]c(=O)c1CNC(=O)c1cc(-c2ccc(N3CCN(C(C)C)CC3)nc2)cc2c1cnn2CCC1CCCCC1 | > 1.25 | > 2.5
CCCc1cc(C)[nH]c(=O)c1CNC(=O)c1cc(-c2ccc(F)cc2)cc2c1cnn2C(C)C | 0.048 | > 1.25

Other lines, results leading:

IC50 [1] [µM] | IC50 [2] [µM] | SMILES
< 0.01 | 0.127 | CCCc1cc(C)[nH]c(=O)c1CNC(=O)c1cc(-c2ccc(N3CCN(C(C)C)CC3)nc2)cc2c1cnn2C(C)(C)C
 | > 2.5 | Cc1cc(C)c(CNC(=O)c2cc(-c3ccc(N4CCN(C(C)C)CC4)nc3)cc3c2cnn3C(C)C)c(=O)[nH]1
1.11 | > 5 | CCCCC(CC)Cn1ncc2c(C(=O)NCc3c(CCC)cc(C)[nH]c3=O)cc(-c3ccc(N4CCN(C(C)C)CC4)nc3)cc21 (stereo not drawn)
0.328 | > 5 | Cc1[nH]c(=O)c(CNC(=O)c2cc(-c3ccc(N4CCN(C(C)C)CC4)nc3)cc3c2cnn3C(C)C)c(C)c1C
> 10 | > 10 | Cc1cc(C(C)(C)C)[nH]c(=O)c1CNC(=O)c1cc(-c2ccc(N3CCN(C(C)C)CC3)nc2)cc2c1cnn2C(C)C
< 0.01 | 0.088 | CCCc1cc(C)[nH]c(=O)c1CNC(=O)c1cc(-c2ccc(N3CCN(CC)CC3)nc2)cc2c1cnn2C(C)C
1.02 | > 5 | CCc1c(C)c[nH]c(=O)c1CNC(=O)c1cc(-c2ccc(N3CCN(C(C)C)CC3)nc2)cc2c1cnn2C(C)C
0.073 | > 5 | CCc1cc(C)c(CNC(=O)c2cc(-c3ccc(N4CCN(C(C)C)CC4)nc3)cc3c2cnn3C(C)C)c(=O)[nH]1
< 0.01 |  | CCCc1cc(C)[nH]c(=O)c1CNC(=O)c1cc(-c2ccc(N3CCN(C(C)C)CC3)nc2)cc2c1cnn2C(C)C
> 2.5 | > 2.5 | Cc1[nH]c(=O)c(CNC(=O)c2cc(-c3ccc(N4CCN(C(C)C)CC4)nc3)cc3c2cnn3C(C)C)c2c1CCCC2
0.384 | > 2.5 | CCCc1cc(C)[nH]c(=O)c1CNC(=O)c1cc(-c2ccc(N3CCN(C(C)C)CC3)nc2)cc2nn(C(C)C)cc12
> 10 | > 10 | Cc1cc(O)c(CNC(=O)c2cc(-c3ccc(N4CCN(C(C)C)CC4)nc3)cc3c2cnn3C(C)C)c(=O)[nH]1
0.032 | > 1.25 | CCC(C)c1cc(C)c(CNC(=O)c2cc(-c3ccc(N4CCN(C(C)C)CC4)nc3)cc3c2cnn3C(C)C)c(=O)[nH]1 (stereo not drawn)
< 0.01 | 0.16 | CCCCc1cc(C)[nH]c(=O)c1CNC(=O)c1cc(-c2ccc(N3CCN(C(C)C)CC3)nc2)cc2c1cnn2C(C)C
> 2.3 | > 10 | Cc1ncc(CNC(=O)c2cc(-c3ccc(N4CCN(C(C)C)CC4)nc3)cc3c2cnn3C(C)C)c(=O)[nH]1
< 0.01 | 0.211 | Cc1cc(CC(C)C)c(CNC(=O)c2cc(-c3ccc(N4CCN(C(C)C)CC4)nc3)cc3c2cnn3C(C)C)c(=O)[nH]1
< 0.01 | 0.126 | CCCc1cc(C)[nH]c(=O)c1CNC(=O)c1cc(-c2ccc(N3CCN(C(C)C)CC3)nc2)cc2c1cnn2C(CC)CC
> 5 | > 5 | CC(C)N1CCN(c2ccc(-c3cc(C(=O)NCc4ccc[nH]c4=O)c4cnn(C(C)C)c4c3)cn2)CC1
0.19 | > 2.5 | CCCc1cc(C)[nH]c(=O)c1CNC(=O)c1cc(-c2ccc(N3CCN(C(C)C)CC3)nc2)cc2c1cnn2C
> 10 | > 10 | Cc1[nH]c(=O)[nH]c(=O)c1CNC(=O)c1cc(-c2ccc(N3CCN(C(C)C)CC3)nc2)cc2c1cnn2C(C)C
< 0.01 | 0.32 | Cc1cc(C(C)C)c(CNC(=O)c2cc(-c3ccc(N4CCN(C(C)C)CC4)nc3)cc3c2cnn3C(C)C)c(=O)[nH]1
< 0.01 | 0.06 | CCCc1cc(C)[nH]c(=O)c1CNC(=O)c1cc(-c2ccc(N3CCNCC3)nc2)cc2c1cnn2C(C)C
< 0.01 | 0.086 | Cc1cc(C2CCCC2)c(CNC(=O)c2cc(-c3ccc(N4CCN(C(C)C)CC4)nc3)cc3c2cnn3C(C)C)c(=O)[nH]1
0.057 | > 2.5 | CCCc1cc(C)[nH]c(=O)c1CNC(=O)c1cc(-c2ccc(N3CCN(C(C)C)CC3)nc2)cc2c1cnn2CC1CCC1
> 10 | > 10 | CC(C)N1CCN(c2ccc(-c3cc(C(=O)NCc4cnc[nH]c4=O)c4cnn(C(C)C)c4c3)cn2)CC1
0.032 | > 2.5 | Cc1[nH]c(=O)c(CNC(=O)c2cc(-c3ccc(N4CCN(C(C)C)CC4)nc3)cc3c2cnn3C(C)C)c2c1CCC2
> 10 | > 10 | Cc1cc(-c2ccccc2)[nH]c(=O)c1CNC(=O)c1cc(-c2ccc(N3CCN(C(C)C)CC3)nc2)cc2c1cnn2C(C)C
0.54 | > 5 | CCCc1cc(C)[nH]c(=O)c1CNC(=O)c1cc(-c2ccc(N3CCN(C(C)C)CC3)nc2)c2cnn(C(C)C)c2c1
